Data taken from ChEMBL document CHEMBL1126132, “5,5-disubstituted hydantoins: syntheses and anti-HIV activity” (J Med Chem, 1992).
pIC50: −log10 of the molar value.

Legend:
CCRF-CEM [1] = assay: Inhibition of HIV-1 RF induced cytotoxicity in CEM cells; Inactive.; assay type: functional, cell-based
Procedure, shortened: (§1)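 CEM cells at 5×10^3 per well were infected with HIV-1 RF at MOI 0.01, chosen to give complete cell killing by day 6. Five serial half-log dilutions starting at 100 μM were tested in triplicate. After 6 days at 37 °C, viability was read by XTT. IC50 is the minimum concentration inhibiting CPE by 50%, from semilog regression curve fitting.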

CCRF-CEM [2] = assay: Compound was tested for antiviral activity by measuring its ability to inhibit HIV induced virus production in CEM cells; assay type: functional, Homo sapiens
[3] = test system: Human immunodeficiency virus type 1 (RF/HAT ISOLATE); assay: Inhibition of HIV-1 RF viral production in MT-2 cells.; assay type: functional, Human immunodeficiency virus 1, MT2
MT2 [4] = assay: Inhibition of HIV-1 RF induced cytotoxicity in MT-2 cells; Inactive.; assay type: functional, cell-based
Procedure, shortened: (§2)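 MT-2 cells at 5×10^3 per well were infected with HIV-1 RF at MOI 0.005, chosen to give complete killing at 6 days. Triplicate wells received five half-log dilutions from 100 μM. After 6 days at 37 °C, XTT colorimetry gave viability. IC50 is the minimum concentration reducing CPE by 50%, calculated by semilog regression.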

CCRF-CEM [5] = assay: Compound was tested for antiviral activity by measuring its ability to inhibit HIV induced cell killing in CEM cells; assay type: functional, cell-based; details: Homo sapiens; procedure, shortened: as §1
CCRF-CEM [6] = assay: Compound was tested for antiviral activity by measuring its ability to inhibit HIV induced virus production in CEM cells; NT indicates nontoxic uM; assay type: functional, cell-based; details: Homo sapiens
Procedure, shortened: (§3)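 Cytotoxicity was measured in uninfected cells with drug, in CEM or MT-2 at 5×10^3 per well. There were five half-log dilutions up to 100 μM, the highest concentration, in triplicate. Cells were incubated 6 days at 37 °C and viability was read by XTT. TC25 is the minimum concentration cutting viability by 25%; NT means nontoxic up to 100 μM.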

MT2 [7] = assay: Compound was tested for antiviral activity by measuring its ability to inhibit HIV induced virus production in MT-2 cells; NT indicates nontoxic uM; assay type: functional, cell-based; procedure, shortened: as §3
MT2 [8] = assay: Compound was tested for antiviral activity by measuring its ability to inhibit HIV induced cell killing in MT-2 cells; assay type: functional, cell-based; details: Homo sapiens; procedure, shortened: as §2

SMILES	IC50 (CCRF-CEM [1])	TC25 (CCRF-CEM [2])	TC25 [3]	IC50 (MT2 [4])	pIC50 (CCRF-CEM [5])	TC25 (CCRF-CEM [6])	TC25 (MT2 [7]; Homo sapiens)	pIC50 (MT2 [8])	NT (MT2 [7])	TC25 (MT2 [7])
O=C1NC(=O)C(CSc2ccccc2)(CSc2ccccc2)N1	Nontoxic up to 100uM	64 µM	50 µM	–	–	–	–	–	–	–
O=C1NC(=O)C(CS)(CS)N1	–	3 µM	0.8 µM	Nontoxic up to 100uM	6.22	–	–	–	–	–
O=C1NC(=O)C(CSCc2cccc3ccccc23)(CSCc2cccc3ccccc23)N1	Nontoxic up to 100uM	–	–	Nontoxic up to 100uM	–	Nontoxic up to 100uM	Nontoxic up to 100uM	–	–	–
O=C1NC(=O)C(CSCc2ccccc2)N1 (configuration not stated)	Nontoxic up to 100uM	5 µM	2 µM	–	–	–	–	–	–	–
O=C1NC(=O)C(CSCc2ccncc2)(CSCc2ccncc2)N1	–	–	45 µM	Nontoxic up to 100uM	4.28	Nontoxic up to 100uM	–	–	–	–
O=C1NC(=O)C(CSCc2ccc(Br)cc2)(CSCc2ccc(Br)cc2)N1	Nontoxic up to 100uM	16 µM	7 µM	Nontoxic up to 100uM	–	–	–	–	–	–
O=C1NC(=O)C(CSCc2cccs2)(CSCc2cccs2)N1	Nontoxic up to 100uM	–	17 µM	Nontoxic up to 100uM	–	Nontoxic up to 100uM	–	–	–	–
Nc1ccc(CSCC2(CSCc3ccc(N)cc3)NC(=O)NC2=O)cc1	–	–	16 µM	–	4.06	Nontoxic up to 100uM	–	5.22	–	–
O=C1NC(=O)C(COCc2ccccc2)(COCc2ccccc2)N1	Nontoxic up to 100uM	>100 µM	87 µM	Nontoxic up to 100uM	–	–	–	–	–	–
O=C1NC(=O)C(CSc2ccncc2)(CSc2ccncc2)N1	Nontoxic up to 100uM	–	–	Nontoxic up to 100uM	–	Nontoxic up to 100uM	–	–	Nontoxic up to 100uM	–
S=C1NC(=S)C(CSCc2ccccc2)(CSCc2ccccc2)N1	Nontoxic up to 100uM	16 µM	16 µM	–	–	–	–	–	–	–
O=C1NC(=O)C(CSCC2CCCCC2)(CSCC2CCCCC2)N1	Nontoxic up to 100uM	8 µM	12 µM	Nontoxic up to 100uM	–	–	–	–	–	–
COC(=O)c1ccc(CSCC2(CSCc3ccc(C(=O)OC)cc3)NC(=O)NC2=O)cc1	Nontoxic up to 100uM	25 µM	10 µM	Nontoxic up to 100uM	–	–	–	–	–	–
N#Cc1ccc(CSCC2(CSCc3ccc(C#N)cc3)NC(=O)NC2=O)cc1	–	15 µM	8 µM	Nontoxic up to 100uM	4.60	–	–	–	–	–
O=C1NC(=O)C(CSCc2ccccn2)(CSCc2ccccn2)N1	Nontoxic up to 100uM	–	–	–	–	Nontoxic up to 100uM	Nontoxic up to 100uM	4.09	–	–
O=C1NC(=O)C(CSCc2ccc([N+](=O)[O-])cc2)(CSCc2ccc([N+](=O)[O-])cc2)N1	–	9 µM	5 µM	Nontoxic up to 100uM	4.72	–	–	–	–	–
NC(CSCc1ccccc1)(CSCc1ccccc1)C(=O)O	Nontoxic up to 100uM	–	60 µM	Nontoxic up to 100uM	–	Nontoxic up to 100uM	–	–	–	–
COc1ccc(CSCC2(CSCc3ccc(OC)cc3)NC(=O)NC2=O)cc1	–	6 µM	6 µM	Nontoxic up to 100uM	4.64	–	–	–	–	–
O=C1NC(=O)C(CSCc2ccccc2)(CSCc2ccccc2)N1	Nontoxic up to 100uM	–	–	–	–	Nontoxic up to 100uM	–	4.77	–	Nontoxic up to 100uM
O=C1NC(=O)C(CS)(CSCc2ccccc2)N1 (configuration not stated)	Nontoxic up to 100uM	34 µM	50 µM	–	–	–	–	–	–	–
O=C1NC(=O)C(CSC(=O)c2ccccc2)(CSC(=O)c2ccccc2)N1	–	31 µM	5 µM	Nontoxic up to 100uM	5.15	–	–	–	–	–
O=C1NC(=O)C(CSCc2cccnc2)(CSCc2cccnc2)N1	Nontoxic up to 100uM	–	–	Nontoxic up to 100uM	–	Nontoxic up to 100uM	Nontoxic up to 100uM	–	–	–
O=C1NC(=O)C(CSCCO)(CSCc2ccccc2)N1 (configuration not stated)	Nontoxic up to 100uM	–	–	Nontoxic up to 100uM	–	Nontoxic up to 100uM	Nontoxic up to 100uM	–	–	–
O=C1NC(=O)C(CSCc2ccc(C(=O)O)cc2)(CSCc2ccc(C(=O)O)cc2)N1	Nontoxic up to 100uM	–	–	Nontoxic up to 100uM	–	Nontoxic up to 100uM	–	–	–	Nontoxic up to 100uM
